Measured values gathered from unrelated publications.
Observed: enzyme activity
Mode: inhibitor
KIT: Mast/stem cell growth factor receptor Kit (KIT, Homo sapiens, UniProt P10721)
KIT V560G: Mast/stem cell growth factor receptor Kit (KIT, Homo sapiens, UniProt P10721, V560G)

C=CC(=O)Nc1cc(Nc2nccc(Nc3cc(Cl)c(F)cc3C(C)(C)O)n2)c(OC)cc1N1CC[C@@H](N(C)C)C1  inhibition (KIT; 1 µM): 2%
CCCS(=O)(=O)Nc1ccc(F)c(C(=O)c2c[nH]c3ncc(-c4ccc(Cl)cc4)cc23)c1F  inhibition (KIT; 1 µM): < 20%
CNC(=O)c1cc2c(Oc3ccc(NC(=O)C4(C(=O)Nc5ccc(F)cc5)CC4)cc3)ccnc2cc1OC  inhibition (KIT V560G; radiometric; 1 µM): 92%
CN(C)C1CCN(CC#Cc2nn(C3CCCC3)c3nc(NCc4ccccc4)ncc23)C1 (centres unmarked)  inhibition (KIT; FRET; 10 µM): 11%
CS(=O)(=O)Nc1cccc(-c2csc(NC(=O)CSc3nc4nccnc4c(=O)n3CCc3ccccc3)n2)c1  inhibition (KIT; 10 µM): -5%
CC/C(=N\NC(=O)NCc1cccc(O)c1)c1ccc(O)c(C)c1O  inhibition (Mast/stem cell growth factor receptor Kit (KIT, Homo sapiens, UniProt P10721, V654A); 0.1 µM): -0.5%
COc1cc(-c2cc(-c3ccc(N4CCNCC4)cc3)cnc2N)cc(OC)c1OC  inhibition (KIT V560G; 1 µM): 5%
COc1cc2ncnc(Nc3ccc(Oc4ccccc4)c(C)c3C)c2cc1OC  inhibition (KIT; 1 µM): 8%
O=C(CSc1nc2nccnc2c(=O)n1CCc1ccccc1)Nc1nccs1  inhibition (Mast/stem cell growth factor receptor Kit (KIT, Homo sapiens, UniProt P10721, T670I/V559D); 10 µM): 1%
COc1cc2ncnc(Nc3ccc(Oc4ccccc4)cc3C)c2cc1OC  inhibition (KIT; 1 µM): -1%
CCOc1cc(-c2nncn2C)ccc1Nc1ncc2cc(C)nc(NCC(C)(C)C)c2n1  inhibition (KIT; FRET; 1 µM): < 15%
